High-throughput results: PubChem BioAssay, several laboratories
NR2E3 ag-1 = agonists of human nuclear receptor NR2E3; Q9Y5X4; GST-NR2E3/biotin-RetCOR TR-FRET, 1536-well; inhibition of corepressor binding, % at 4.78 µM; actives 0.12% (n = 320,000); AID 2300;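 active = percent inhibition above the cutoff of mean plus 3 SD of all tested compounds, set per screening campaign, cut at about 20% in these data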
Target sequence (Q9Y5X4 whole entry, looked up): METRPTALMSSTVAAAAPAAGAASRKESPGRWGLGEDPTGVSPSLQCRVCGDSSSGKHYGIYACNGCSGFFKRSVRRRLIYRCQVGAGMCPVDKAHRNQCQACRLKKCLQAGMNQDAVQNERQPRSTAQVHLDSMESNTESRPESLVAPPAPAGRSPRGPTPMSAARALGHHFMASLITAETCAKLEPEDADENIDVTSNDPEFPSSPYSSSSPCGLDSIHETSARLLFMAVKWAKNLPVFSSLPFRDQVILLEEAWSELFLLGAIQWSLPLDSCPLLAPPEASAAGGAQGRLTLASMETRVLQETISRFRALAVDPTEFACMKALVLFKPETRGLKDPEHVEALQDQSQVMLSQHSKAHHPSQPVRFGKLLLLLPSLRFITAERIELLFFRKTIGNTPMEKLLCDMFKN
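Material: NR2E3–RetCOR corepressor complex / Incubation: Compound–protein incubation for 5 h at 4 °C / Dosing: compound at 4.8 µM, single dose / Detection: time-resolved FRET / Benchmarks: high control biotin, low control 0.6% DMSO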
NR2E3 ag-2 = human photoreceptor-specific nuclear receptor agonism; actives 0.35% (n = 360,000); CHO-S Gal4-NCOR/VP16-NR2E3 two-hybrid, luciferase; inhibition of corepressor binding, % at 3.98 µM; AID 602229;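 active = inhibition above the mean of all tested compounds plus 3 SD, cut at about 70% in these data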;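 note: higher means lower luciferase signal from less NR2E3 corepressor binding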
Rev-erbA mod = modulates human Rev-erb alpha binding to DNA; P20393; Rev-erbα–FITC-DNA binding, fluorescence polarization, 90 min; activity, % at 10 µM; actives 0.79% (n = 370,000); AID 1259318;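 active = activity above about 14%, limit read from the data; passing the limit was not always enough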
PG9 binder = small molecules binding HIV-1 gp120 antibody PG9; TR-FRET gp120-PG9 antibody binding; inhibition, % at 6.7 µM; actives 0.43% (n = 360,000); AID 624416; in the data active = inhibition above about 8.5%
Rev-erbA confirm = Rev-erb alpha (human) modulation, hit confirmation; shares compounds with Rev-erbA mod; Rev-erb alpha FITC-DNA binding, fluorescence polarization, 90 min; activation, % at 25 µM; actives 61% (n = 3,000);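 active = activation at or above a set limit, or at least 3 SD above the negative control mean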
RORg DNA counter = RORgamma DNA-binding activity, dose-response counter-screen. shares compounds with Rev-erbA mod. purified RORgamma protein-FITC-DNA binding, fluorescence polarization. IC50, µM. actives 8% (n = 910). AID 1259320;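 active = Compounds whose fitted half-maximal concentration for disrupting protein-DNA binding is below 10 micromolar; the record names Rev-erb in its text, so the target is in doubt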
Numbers stand for hits; - = inactive; . = not tested or not shown. In the library only some 1.5% were active in any assay of this set; here they are far more common.

SMILES	NR2E3 ag-1	NR2E3 ag-2	Rev-erbA mod	PG9 binder	Rev-erbA confirm	others
CCCCc1oc2ccc(NS(C)(=O)=O)cc2c1C(=O)c1ccc(OCCCN(CCCC)CCCC)cc1	.	.	-	.	.
CCC(=O)OCC(=O)[C@@]1(OC(=O)CC)[C@@H](C)CC2C3CCC4=CC(=O)C=C[C@]4(C)[C@@]3(F)[C@@H](O)C[C@@]21C (stereo not given in full)	.	.	-	.	.
COc1ccc(C(=O)N[C@@H]2CC[C@@]34CCCN3C(=O)CCC[C@H]4[C@H]2C)cc1	.	.	-	.	.
C=CCSc1nc2ccccc2n1C(=O)/C=C/c1ccc(OC)c(OC)c1	-	-	-	-	.
CN(C)c1cc(-c2ccc(Cl)c(Cl)c2)oc(=O)c1Cl	-	-	36	-	-
Cc1cc(C(=O)NNC(=O)Nc2ccc(Cl)cc2)no1	-	-	-	-	.
Cc1ccccc1CSCC(=O)N1CCN(c2ccccc2)CC1	-	-	-	-	.
C[C@@H]1CN(c2ccc(N3CCNC[C@@H]3C)cc2C#N)C[C@H](C)O1	.	.	-	-	.
CN(C)c1ccc(C=C2C=C(c3ccccc3)OC2=O)cc1	.	-	32	-	-
C=CCN(Cc1ccc2c(c1)OCO2)C(C#CC1CC1)C(C)C (stereo not given)	.	.	-	.	.
COc1ccc(CN2CCN(CCc3ccccc3)C(CCO)C2)c(O)c1 (stereo not given)	-	-	16.1	-	-
O=c1cc(-c2ccccc2Cl)oc2c(NS(=O)(=O)c3cccs3)ccc(O)c12	-	-	26.9	-	33.4	RORg DNA counter=-
COc1cccc2cc(C(=O)C3=C(O)C(=O)N(CCN4CCOCC4)C3c3ccc(C)o3)oc12 (stereo not given)	-	-	-	-	.
COCCCn1c(C(=O)NCCC2=CCCCC2)cc2c(=O)n3cccc(C)c3nc21	-	-	62	-	40	RORg DNA counter=-
Cc1ccc2cc(-c3noc(C4CCCCC4)n3)c(=O)[nH]c2c1	-	-	41.4	-	33.9	RORg DNA counter=-
CNC(=O)c1cccc(NC(=O)C(C)c2ccc3cc(OC)ccc3c2)c1 (stereo not given)	-	-	-	-	.
O=C(CSc1nncs1)NCCCc1ccccc1	-	-	-	-	.
CC(OC(=O)c1ccc([N+](=O)[O-])o1)C(=O)Nc1nc(-c2ccc(F)c(F)c2)cs1 (stereo not given)	.	-	-	-	.
O=S(=O)(O)Oc1ccc(C(c2ccc(OS(=O)(=O)O)cc2)c2ccccn2)cc1	.	.	-	.	.
Cc1nc(SCC(=O)N(C)Cc2ccco2)c2c(C)c(C)sc2n1	-	-	-	-	.
COc1ccc(C)c2sc(=NC(=O)C(C)C)n(C)c12	-	-	158	-	11
CCc1cc2cc3c(cc2nc1SCC(=O)Nc1c[nH]c(=O)[nH]c1=O)OCO3	-	-	187	-	172	RORg DNA counter=-
COc1ccc(C)cc1NC(=O)c1cnc2scc(C)n2c1=O	.	-	26.7	-	-
O=C(CSc1nc2ccccc2nc1N1CCCCC1)NCc1ccc(Cl)cc1Cl	.	.	47	.	41	RORg DNA counter=-
CN(C)c1ccc(/C=C(\C#N)C(=O)OCC(=O)N(C)C2CCS(=O)(=O)C2)cc1 (stereo not given)	-	-	20	-	16
SMILES	NR2E3 ag-1	NR2E3 ag-2	Rev-erbA mod	PG9 binder	Rev-erbA confirm	others
Cc1ccc(-c2nnn3c2nc(NC(C)C)c2ccccc23)cc1	-	-	48.0	-	23.9
COCCn1c(C)cc(C(=O)CSc2ccc(NC(C)=O)cc2)c1C	-	-	-	-	.
CCN(C(=O)c1ccco1)c1nnc(-c2ccc(OC)cc2)s1	-	-	25	-	-
Cc1c(N=C2N=C(NC(=O)c3cccs3)c3ccccc32)c(=O)n(-c2ccccc2)n1C	-	-	18	-	-
Cc1cc(NC(=O)c2ccc(Cl)cc2)ccc1NC(=O)c1ccccc1Cl	-	-	-	-	.
CC(C)(C)N1Cc2nnn(CC3CCCCC3)c2-c2cc(F)ccc2S1(=O)=O	.	.	-	.	.
CC(C)(C)OC(=O)CC[C@@H](C(=O)NCCCCCCCCCCC(=O)N1CCN(C(=O)OC(C)(C)C)CC1)n1cc(CCCCCNC(=O)OC(C)(C)C)nn1	-	-	-	-	.
O=C(Nc1ccccc1C(F)(F)F)OCCN1C(=O)CCC12CCC(c1ccccc1)CC2 (stereo not given)	.	.	26.5	.	28.3	RORg DNA counter=-
Oc1ccc(Oc2ccccc2F)c2cccnc12	.	.	-	.	.
CC(=O)Nc1sc2c(c1-c1nc3ccccc3s1)CCCN(C(C)C)C2	.	.	-	.	.
Cc1cc(C)c2c(n1)nn1c(N3CCN(c4ccccc4C)CC3)cc(C)nc21	-	-	70.6	-	26.0
CCCc1cc(=O)oc2cc(C)cc(OCC(=O)Nc3ccc(S(N)(=O)=O)cc3)c12	-	-	135	-	151	RORg DNA counter=-
O=C(CCCc1nc2ccccc2s1)Nc1nccs1	-	-	-	-	.
Cc1ccc2nc(NC(=O)c3ccc4ncsc4c3)sc2c1	-	-	34	-	24
CCCn1c(NC(=O)c2ccc(Br)cc2)nc2ccccc21	-	-	31.7	-	22.5
N#Cc1ccccc1OCC(=O)Nc1ccc2c(c1)OCCO2	-	-	-	-	.
COc1cc(C(=O)Nc2nc3ccc(S(C)(=O)=O)cc3s2)cc(OC)c1C	-	-	21	-	-
Cc1cc2n(n1)C(c1cn(-c3ccccc3)nc1C)Nc1ccccc1-2 (stereo not given)	-	-	28.5	-	-
CCOc1ccc(-c2nnc3ccc(SCC(=O)Nc4nc5ccc(C)cc5s4)nn23)cc1	-	-	34	-	34	RORg DNA counter=-
OC(c1ccc(OCc2ccccc2)cc1)c1nnc(-c2ccccc2)o1 (stereo not given)	-	-	-	-	.
CC(=O)c1sc(NC(=O)c2oc3ccc(F)cc3c2C)nc1C	.	-	54	-	46	RORg DNA counter=-
CCOc1cccc2cc(C(=O)NCc3ccccc3)c(=N)oc12	-	-	.	.	.
C/C(O)=C(/C=NCC(=O)O)C(=O)Nc1nccs1	-	-	-	-	.
CCCn1c(NC(=O)c2ccc(F)cc2)nc2ccccc21	-	-	25.8	-	-
Cc1cccc(C(=O)N[C@@H]2CC[C@@]34CCCN3C(=O)CCC[C@H]4[C@H]2C)c1	.	.	-	.	.
O=C(CNC(=O)c1cc(=O)[nH]c2ccc(S(=O)(=O)N3CCOCC3)cc12)Nc1ccc(F)c(F)c1	.	-	-	-	.
CN(C)c1ccc(/C=C2/C=C(c3ccc4c(c3)CCCC4)OC2=O)cc1	-	-	25	-	-
CN(C)c1ccc(/C=C/c2nc3ccccc3c(=O)n2-c2ccc(C(=O)O)cc2)cc1	-	-	22.8	-	23.5
COc1ccc(OC)c(-c2csc(NC(=O)c3ccc4c(c3)OCO4)n2)c1	-	-	49	-	51	RORg DNA counter=-
CC(SC(=S)N(C)Cc1cccs1)C(=O)O (stereo not given)	-	-	-	-	.
